Laboratory results published in ChEMBL document CHEMBL4831494, “Synthesis and evaluation of FAK inhibitors with a 5-fluoro-7H-pyrrolo[2,3-d]pyrimidine scaffold as anti-hepatocellular carcinoma agents” (Eur J Med Chem, 2021).
Blank lines part the entries; values can stand above or below the compound they belong to. Activity calls are given as the source filed them. The calls are words filed in the database; no cut-off is given here.

Tests used:
cells = details: Homo sapiens, YY-8103, 48 h
SMMC-7721 [1] = assay: cells; details: Homo sapiens, SMMC-7721, 48 h
Focal adhesion kinase 1 [2] = molecular target: T1, Focal adhesion kinase 1 (Homo sapiens, UniProt Q05397); assay: Inhibition of FAK (unknown origin) using Poly(Glu,Tyr) and ATP as substrate measured after 40 mins by Kinase-Glo Plus luminescence assay
Target sequence in this assay (Q05397 whole entry): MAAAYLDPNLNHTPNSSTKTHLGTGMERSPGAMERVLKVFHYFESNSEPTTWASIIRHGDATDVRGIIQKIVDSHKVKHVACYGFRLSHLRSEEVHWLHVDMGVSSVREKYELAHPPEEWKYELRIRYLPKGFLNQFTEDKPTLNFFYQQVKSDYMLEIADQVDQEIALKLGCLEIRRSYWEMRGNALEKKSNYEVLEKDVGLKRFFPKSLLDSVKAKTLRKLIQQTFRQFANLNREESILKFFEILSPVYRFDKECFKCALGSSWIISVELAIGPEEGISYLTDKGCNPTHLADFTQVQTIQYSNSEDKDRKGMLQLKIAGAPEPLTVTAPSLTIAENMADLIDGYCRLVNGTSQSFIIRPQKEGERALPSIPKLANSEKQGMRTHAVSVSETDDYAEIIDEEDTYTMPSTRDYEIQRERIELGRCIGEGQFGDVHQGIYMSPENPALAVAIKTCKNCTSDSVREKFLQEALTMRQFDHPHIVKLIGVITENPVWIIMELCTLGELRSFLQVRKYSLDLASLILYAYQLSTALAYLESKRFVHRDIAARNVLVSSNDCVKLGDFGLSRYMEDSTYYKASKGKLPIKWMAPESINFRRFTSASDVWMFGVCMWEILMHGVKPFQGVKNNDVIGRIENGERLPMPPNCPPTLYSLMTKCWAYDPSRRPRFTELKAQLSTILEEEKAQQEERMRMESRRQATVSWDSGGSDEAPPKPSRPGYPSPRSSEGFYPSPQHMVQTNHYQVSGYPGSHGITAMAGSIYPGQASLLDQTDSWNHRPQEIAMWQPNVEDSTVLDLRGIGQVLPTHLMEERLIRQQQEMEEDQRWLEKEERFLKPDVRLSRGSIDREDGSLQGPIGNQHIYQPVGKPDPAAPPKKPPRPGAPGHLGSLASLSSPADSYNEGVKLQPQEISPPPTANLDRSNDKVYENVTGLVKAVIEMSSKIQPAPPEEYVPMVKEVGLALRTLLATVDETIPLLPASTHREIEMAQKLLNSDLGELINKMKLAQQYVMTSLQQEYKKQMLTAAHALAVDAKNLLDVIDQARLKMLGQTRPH

[3] = Tmax in Sprague-Dawley rat at 10 mg/kg, po measured upto 24 hrs by LC-MS/MS analysis; type: ADME, organism-based; details: in vivo
Procedure, shortened: (§1)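 Male SD rats, 6e8 weeks, 220 30 g, three per route (p.o. or i.v.). Compound given in DMSO/Solutol/saline (5/10/85). Centrifuged 6800 g for 6 min at 2e8 °C, frozen near −80 °C, analysed by LC-MS/MS. Mean ± SEM, n = 3.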

[4] = Clearance in Sprague-Dawley rat at 2 mg/kg, iv measured upto 24 hrs by LC-MS/MS analysis; type: ADME, organism-based; details: in vivo
Procedure, shortened: as §1

[5] = Acute toxicity in Kunming mouse assessed as body weight at 5 to 200 mg/kg, ip observed for 10 days; type: organism-based; details: in vivo, 240 h, dose 5-200 mg/kg, time 10 day
Procedure, shortened: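 Kunming mice (18-22 g), 30 animals in 5 groups of 6 (3 male, 3 female); single intraperitoneal dose of 0, 5, 10, 50 or 200 mg/kg in DMSO/propylene glycol/PBS (2/5/3). Animals observed and weighed daily for 10 days.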

SMMC-7721 [6] = assay: Antitumor activity against human […] cells xenografted in BALB/c nude mouse assessed as tumor growth inhibition at 30 mg/kg, ip administered for 19 days; type: functional; details: SMMC-7721, ip, 456 h, time 19 day, read-out: TGI
Procedure, shortened: (§2)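 Male BALB/c nude mice, six weeks old, inoculated s.c. with 1.0 × 10⁷ SMMC7721 cells. Dosing began at mean tumour 25e35 mm³; five randomized groups, n = 8. Solvent DMSO/propylene glycol/PBS 2:5:3 (vehicle 1.0 mL/kg), all given i.p. every 3 days. Tumour size (calipers) and body weight taken before each dose. V = length × width²/2. TGI = [1 − (T−T₀)/(C−C₀)] × 100.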

Focal adhesion kinase 1 [7] = molecular target: T1, Focal adhesion kinase 1; assay: Inhibition of FAK phosphorylation in human HCC cells assessed as reduction in mTOR phosphorylation at 30 mg/kg by KEGG analysis
Target sequence in this assay (Q05397 2-1052 limits assumed): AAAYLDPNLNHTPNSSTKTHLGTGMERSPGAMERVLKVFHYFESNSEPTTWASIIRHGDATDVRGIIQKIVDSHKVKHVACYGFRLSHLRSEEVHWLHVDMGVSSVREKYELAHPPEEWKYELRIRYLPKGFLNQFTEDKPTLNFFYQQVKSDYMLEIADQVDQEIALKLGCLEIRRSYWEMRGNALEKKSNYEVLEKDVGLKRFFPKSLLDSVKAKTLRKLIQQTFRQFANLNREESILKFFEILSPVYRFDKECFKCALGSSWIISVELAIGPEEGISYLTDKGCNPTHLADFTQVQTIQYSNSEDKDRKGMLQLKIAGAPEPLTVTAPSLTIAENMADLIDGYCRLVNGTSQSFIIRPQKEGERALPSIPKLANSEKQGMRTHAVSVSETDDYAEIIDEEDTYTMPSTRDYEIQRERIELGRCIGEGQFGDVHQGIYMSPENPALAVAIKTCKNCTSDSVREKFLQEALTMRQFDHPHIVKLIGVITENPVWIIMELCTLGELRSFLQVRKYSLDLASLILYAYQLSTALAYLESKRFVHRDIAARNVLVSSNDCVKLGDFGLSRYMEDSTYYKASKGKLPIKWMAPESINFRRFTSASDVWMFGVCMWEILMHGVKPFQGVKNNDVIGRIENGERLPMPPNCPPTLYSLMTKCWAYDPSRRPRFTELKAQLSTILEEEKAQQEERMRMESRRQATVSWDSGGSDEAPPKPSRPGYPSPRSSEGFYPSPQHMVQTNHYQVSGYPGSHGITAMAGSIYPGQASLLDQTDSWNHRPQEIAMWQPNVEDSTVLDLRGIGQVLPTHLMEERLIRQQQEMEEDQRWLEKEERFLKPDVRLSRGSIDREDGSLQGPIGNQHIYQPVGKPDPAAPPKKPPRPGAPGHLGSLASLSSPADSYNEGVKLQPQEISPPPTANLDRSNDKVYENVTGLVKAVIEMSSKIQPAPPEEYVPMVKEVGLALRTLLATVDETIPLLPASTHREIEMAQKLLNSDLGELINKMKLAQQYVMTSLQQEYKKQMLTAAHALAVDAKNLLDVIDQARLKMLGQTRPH

[8] = Cmax in Sprague-Dawley rat at 10 mg/kg, po measured upto 24 hrs by LC-MS/MS analysis; type: ADME, organism-based; parameters: route oral, dose 10 mg/kg, time <=24; details: in vivo
Procedure, shortened: as §1

[9] = Cmax in Sprague-Dawley rat at 2 mg/kg, iv measured upto 24 hrs by LC-MS/MS analysis; type: ADME, organism-based; parameters: route intravenous, dose 2 mg/kg, time <=24; details: in vivo
Procedure, shortened: as §1

[10] = Half life in Sprague-Dawley rat at 10 mg/kg, po measured upto 24 hrs by LC-MS/MS analysis; type: ADME, organism-based; details: in vivo
Procedure, shortened: as §1

[11] = Upregulation of integrin beta1 phosphorylation at Thr788 residue in human HCC cells at 30 uM by KEGG analysis relative to control; type: functional
[12] = MRT (0 to infinity) in Sprague-Dawley rat at 10 mg/kg, po by LC-MS/MS analysis; type: ADME, organism-based; details: in vivo
Procedure, shortened: as §1

[13] = Tmax in Sprague-Dawley rat at 2 mg/kg, iv measured upto 24 hrs by LC-MS/MS analysis; type: ADME, organism-based; details: in vivo
Procedure, shortened: as §1

[14] = Volume of distribution at steady state in Sprague-Dawley rat at 2 mg/kg, iv measured upto 24 hrs by LC-MS/MS analysis; type: ADME, organism-based; details: in vivo
Procedure, shortened: as §1

[15] = Toxicity in BALB/c nude mouse assessed as effect on body weight at 10 to 30 mg/kg, ip administered for 19 days; type: organism-based; details: in vivo, 456 h, dose 10-30 mg/kg, time 19 day
Procedure, shortened: (§3)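 Six-week-old male BALB/c nude mice bearing subcutaneous SMMC7721 xenografts (1.0 × 10⁷ cells); dosing started at mean tumor 25-35 mm³, n = 8 per group. Ip every 3 days in DMSO/propylene glycol/PBS (2:5:3); vehicle 1.0 mL/kg as negative control. Body weight weighed and deaths recorded every 3 days before each dose, through day 19.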

[16] = AUC (0 to infinity) in Sprague-Dawley rat at 10 mg/kg, po by LC-MS/MS analysis; type: ADME, organism-based; parameters: time infinity, route oral, dose 10 mg/kg; details: in vivo
Procedure, shortened: as §1

[17] = Half life in Sprague-Dawley rat at 2 mg/kg, iv measured upto 24 hrs by LC-MS/MS analysis; type: ADME, organism-based; details: in vivo
Procedure, shortened: as §1

SMMC-7721 [18] = assay: Antitumor activity against human […] cells xenografted in BALB/c nude mouse assessed as tumor size at 30 mg/kg, ip administered for 19 days (reference value: 600.8 mm3); type: functional; details: time 19 day
Procedure, shortened: as §2

Focal adhesion kinase 1 [19] = molecular target: T1, Focal adhesion kinase 1; assay: Inhibition of FAK phosphorylation in human HCC cells assessed as reduction in Akt phosphorylation at 30 mg/kg by KEGG analysis
Target sequence in this assay (Q05397 2-1052 limits assumed): as above

Focal adhesion kinase 1 [20] = molecular target: T1, Focal adhesion kinase 1; assay: Inhibition of FAK phosphorylation in human HCC cells assessed as reduction in NFkappaB phosphorylation at 30 mg/kg by KEGG analysis
Target sequence in this assay (Q05397 2-1052 limits assumed): as above

[21] = AUC (0 to t) in Sprague-Dawley rat at 2 mg/kg, iv measured upto 24 hrs by LC-MS/MS analysis; type: ADME, organism-based; parameters: route intravenous, dose 2 mg/kg, time <=24; details: in vivo
Focal adhesion kinase 1 [22] = molecular target: T1, Focal adhesion kinase 1; assay: Inhibition of FAK phosphorylation in human HCC cells assessed as upregulation of FOXO phosphorylation at 30 uM by KEGG analysis; type: cell-based
Target sequence in this assay (Q05397 2-1052 limits assumed): as above

SMMC-7721 [23] = assay: Antitumor activity against human […] cells xenografted in BALB/c nude mouse assessed as tumor size at 10 mg/kg, ip administered for 19 days (reference value: 600.8 mm3); type: functional; details: time 19 day
Procedure, shortened: as §2

[24] = AUC (0 to infinity) in Sprague-Dawley rat at 2 mg/kg, iv by LC-MS/MS analysis; type: ADME, organism-based; parameters: route intravenous, time infinity, dose 2 mg/kg; details: in vivo
Procedure, shortened: as §1

[25] = MRT (0 to t) in Sprague-Dawley rat at 10 mg/kg, po measured upto 24 hrs by LC-MS/MS analysis; type: ADME, organism-based; details: in vivo
Procedure, shortened: as §1

[26] = AUC (0 to t) in Sprague-Dawley rat at 10 mg/kg, po measured upto 24 hrs by LC-MS/MS analysis; type: ADME, organism-based; parameters: route oral, dose 10 mg/kg, time <=24; details: in vivo
Procedure, shortened: as §1

Focal adhesion kinase 1 [27] = molecular target: T1, Focal adhesion kinase 1; assay: Inhibition of FAK phosphorylation in human HCC cells assessed as reduction in PDK1 phosphorylation at 30 mg/kg by KEGG analysis
Target sequence in this assay (Q05397 2-1052 limits assumed): as above

[28] = Oral bioavailability in Sprague-Dawley rat 10 mg/kg measured upto 24 hrs by LC-MS/MS analysis; type: ADME, organism-based; details: in vivo
Procedure, shortened: as §1

[29] = MRT (0 to t) in Sprague-Dawley rat at 2 mg/kg, iv measured upto 24 hrs by LC-MS/MS analysis; type: ADME, organism-based; details: in vivo
Procedure, shortened: as §1

Focal adhesion kinase 1 [30] = molecular target: T1, Focal adhesion kinase 1; assay: Inhibition of FAK phosphorylation in human HCC cells at 30 mg/kg by KEGG analysis
Target sequence in this assay (Q05397 2-1052 limits assumed): as above

[31] = MRT (0 to infinity) in Sprague-Dawley rat at 2 mg/kg, iv by LC-MS/MS analysis; type: ADME, organism-based; details: in vivo
Procedure, shortened: as §1

[32] = Toxicity in BALB/c nude mouse assessed as animal's mortality at 10 to 30 mg/kg, ip administered for 19 days; type: organism-based; details: in vivo, 456 h, dose 10-30 mg/kg, time 19 day
Procedure, shortened: as §3

[33] = Toxicity in BALB/c nude mouse assessed as effect on body weight at 30 mg/kg, ip administered for 19 days; type: organism-based; details: in vivo, 456 h, time 19 day
Procedure, shortened: as §2

[34] = Toxicity in BALB/c nude mouse assessed as animal's mortality at 30 mg/kg, ip measured on day 11; type: organism-based; details: in vivo, 264 h, time 11 day
Procedure, shortened: as §3

SMILES: CN(c1ncccc1CNc1nc(Nc2ccc(F)c(Cl)c2)nc2[nH]cc(F)c12)S(C)(=O)=O
IC50 (cells): 82.5 µM
IC50 (SMMC-7721 [1]): > 100 µM
IC50 (Focal adhesion kinase 1 [2]): 41 nM

SMILES: CN(c1ncccc1CNc1nc(Nc2ccc3c(c2)CC(=O)N3)nc2[nH]cc(C#N)c12)S(C)(=O)=O
IC50 (cells): > 100 µM
IC50 (SMMC-7721 [1]): > 100 µM
IC50 (Focal adhesion kinase 1 [2]): 325 nM

SMILES: CNC(=O)c1ccccc1Nc1nc(Nc2cccc(NC(C)=O)c2)nc2[nH]cc(F)c12
Tmax [3]: 4.67 h
CL [4]: 869.41 mL/h/kg
Activity [5]: Non-Toxic
inhibition in vivo at 30 mg/kg (SMMC-7721 [6]): 78.6%
IC50 (cells): 2.39 µM
inhibition (Focal adhesion kinase 1 [7]): Active
IC50 (SMMC-7721 [1]): 10.1 µM
Cmax [8]: 15.4 ng/mL
Cmax [9]: 5020 ng/mL
half-life [10]: 219 min
fold change (FC) [11]: 2.82
MRT inf [12]: 6.62 h
Tmax [13]: 4.8 min
Vdss [14]: 1842.6 mL/kg
Activity [15]: Non-Toxic
AUC(0-inf) [16]: 119 ng·h/mL
half-life [17]: 87.6 min
Activity (SMMC-7721 [18]): 153.5 mm3
inhibition (Focal adhesion kinase 1 [19]): Active
inhibition (Focal adhesion kinase 1 [20]): Active
AUC(0-t) at 24 h [21]: 2300 ng·h/mL
inhibition (Focal adhesion kinase 1 [22]): Active
Activity (SMMC-7721 [23]): 348.3 mm3
AUC(0-inf) [24]: 2300 ng·h/mL
MRT last at 24 h [25]: 4.54 h
AUC(0-t) at 24 h [26]: 95.5 ng·h/mL
inhibition (Focal adhesion kinase 1 [27]): Active
bioavailability [28]: 0.83%
IC50 (Focal adhesion kinase 1 [2]): 12 nM
MRT last at 24 h [29]: 30.6 min
inhibition (Focal adhesion kinase 1 [30]): Active
MRT [31]: 31.8 min
Activity [32]: Non-Toxic

SMILES: CNC(=O)c1ccccc1Nc1nc(Nc2ccc(N3CCOCC3)cc2OC)nc2[nH]cc(F)c12
IC50 (cells): 14.2 µM
IC50 (SMMC-7721 [1]): 33.9 µM
IC50 (Focal adhesion kinase 1 [2]): 23 nM

SMILES: CNC(=O)c1cc(Oc2ccc(NC(=O)Nc3ccc(Cl)c(C(F)(F)F)c3)cc2)ccn1 [SORAFENIB]
Activity [33]: Non-Toxic
inhibition in vivo at 30 mg/kg (SMMC-7721 [6]): 45.1%
Activity (SMMC-7721 [18]): 343.4 mm3
Activity [34]: Non-Toxic

SMILES: CC(=O)NCc1cccc(Nc2nc(NCc3cccnc3N(C)S(C)(=O)=O)c3c(F)c[nH]c3n2)c1
IC50 (cells): 20.5 µM
IC50 (SMMC-7721 [1]): 21.7 µM
IC50 (Focal adhesion kinase 1 [2]): 23 nM

SMILES: CN(c1ncccc1CNc1nc(Nc2ccc3c(c2)CC(=O)N3)ncc1C(F)(F)F)S(C)(=O)=O [PF-00562271]
Activity [33]: Non-Toxic
inhibition in vivo at 30 mg/kg (SMMC-7721 [6]): 54.1%
Activity (SMMC-7721 [18]): 295.9 mm3
Activity [34]: Toxic

Next, values leading:

IC50 (cells): > 100 µM
IC50 (SMMC-7721 [1]): > 100 µM
IC50 (Focal adhesion kinase 1 [2]): 35 nM
SMILES: CN(c1ncccc1CNc1nc(Nc2cccc(C#N)c2)nc2[nH]cc(F)c12)S(C)(=O)=O

IC50 (cells): 12.4 µM
IC50 (SMMC-7721 [1]): 18.7 µM
IC50 (Focal adhesion kinase 1 [2]): 64 nM
SMILES: Cc1c[nH]c2nc(Nc3ccc4c(c3)CC(=O)N4)nc(NCc3cccnc3N(C)S(C)(=O)=O)c12

IC50 (cells): 2.39 µM
IC50 (SMMC-7721 [1]): 13.9 µM
IC50 (Focal adhesion kinase 1 [2]): 13 nM
SMILES: CN1CCN(c2ccc(Nc3nc(NCc4cccnc4N(C)S(C)(=O)=O)c4c(F)c[nH]c4n3)cc2)CC1

IC50 (cells): > 100 µM
IC50 (SMMC-7721 [1]): > 100 µM
IC50 (Focal adhesion kinase 1 [2]): 32 nM
SMILES: CN(c1ncccc1CNc1nc(Nc2ccccc2)nc2[nH]cc(F)c12)S(C)(=O)=O

IC50 (cells): 14.4 µM
IC50 (SMMC-7721 [1]): 16 µM
IC50 (Focal adhesion kinase 1 [2]): 21 nM
SMILES: CC(=O)Nc1cccc(Nc2nc(NCc3cccnc3N(C)S(C)(=O)=O)c3c(F)c[nH]c3n2)c1

IC50 (cells): > 100 µM
IC50 (SMMC-7721 [1]): > 100 µM
IC50 (Focal adhesion kinase 1 [2]): 2100 nM
SMILES: CN(c1ncccc1CNc1nc(Nc2cccc(CN)c2)nc2[nH]cc(F)c12)S(C)(=O)=O
